Laboratory results as given in ChEMBL document CHEMBL1137378, “Antibacterial agent discovery using thymidylate synthase biolibrary screening” (J Med Chem, 2006).
≈ marks a conversion by molar mass, not a printed value.

Assays:
Enterococcus faecalis = test: Antibacterial activity against Enterococcus faecalis ATCCC29212; format: functional
Outline: (§1)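 Wild-type strain panel (18 Gram-positive and Gram-negative strains). Bacteria grown in Mueller-Hinton broth at 37 °C for 24 h. Exponentially growing cultures diluted in sterile liquid medium to a final inoculum of about 1 × 10⁴ CFU/mL, then exposed to increasing compound concentrations. MIC taken as the lowest concentration with no evident bacterial growth.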

Escherichia coli [1] = test: Antibacterial activity against Escherichia coli 256; format: functional; outline: as §1
Escherichia coli [2] = test: Antibacterial activity against Escherichia coli 292; format: functional; outline: as §1
Vero [3] = test: Cytotoxicity against Vero cells measured as percent of cell growth at 25 mg/L relative to control by MTT assay; format: functional, Chlorocebus sabaeus
Outline: (§2)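 VERO cells grown in MEM with 5% heat-inactivated (56 °C, 30 min) FCS, penicillin, streptomycin and L-glutamine. Cultures were watched for 2 days and live cells counted. Cells were then exposed to increasing compound concentrations; wells with cells only served as control. After 24 h, mitochondrial dehydrogenase activity was read by MTT. Trypan blue exclusion was also run.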

Vero [4] = test: Cytotoxicity against Vero cells measured as percent of cell growth at 12.05 mg/L relative to control by MTT assay; format: functional, Chlorocebus sabaeus; outline: as §2
Vero [5] = test: Cytotoxicity against Vero cells measured as percent of cell growth at 6.25 mg/L relative to control by MTT assay; format: functional, Chlorocebus sabaeus; outline: as §2
Vero [6] = test: Cytotoxicity against Vero cells measured as percent of cell growth at 3.12 mg/L relative to control by MTT assay; format: functional, Chlorocebus sabaeus; outline: as §2
Dihydrofolate reductase = target: T1, Dihydrofolate reductase (Homo sapiens, UniProt P00374); test: Inhibition of human dihydrofolate reductase
T1 sequence (P00374 whole entry): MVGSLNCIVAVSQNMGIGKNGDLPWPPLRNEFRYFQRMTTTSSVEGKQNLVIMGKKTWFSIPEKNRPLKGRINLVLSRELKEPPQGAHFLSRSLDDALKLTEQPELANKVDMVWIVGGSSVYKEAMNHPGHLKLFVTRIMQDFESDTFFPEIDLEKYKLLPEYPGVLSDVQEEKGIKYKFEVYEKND
Outline: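 Purified human DHFR assayed spectrophotometrically at 25 °C by the fall in A340 on DHF reduction. Ki from steady-state kinetics.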

Listeria monocytogenes [7] = test: Antibacterial activity against Listeria monocytogenes 3; format: functional; outline: as §1
Listeria monocytogenes [8] = test: Antibacterial activity against Listeria monocytogenes 4; format: functional; outline: as §1
Listeria monocytogenes [9] = test: Antibacterial activity against Listeria monocytogenes 5; format: functional; outline: as §1
Listeria monocytogenes [10] = test: Antibacterial activity against Listeria monocytogenes 6; format: functional; outline: as §1
Listeria monocytogenes [11] = test: Antibacterial activity against Listeria monocytogenes 7; format: functional; outline: as §1
Listeria monocytogenes [12] = test: Antibacterial activity against Listeria monocytogenes 8; format: functional; outline: as §1
Listeria monocytogenes [13] = test: Antibacterial activity against Listeria monocytogenes ATCC 4428; format: functional; outline: as §1
Staphylococcus aureus [14] = test: Antibacterial activity against Staphylococcus aureus 341; format: functional; outline: as §1
Staphylococcus aureus [15] = test: Antibacterial activity against Staphylococcus aureus 343; format: functional; outline: as §1
Staphylococcus aureus [16] = test: Antibacterial activity against Staphylococcus aureus K28; format: functional; outline: as §1
Staphylococcus aureus [17] = test: Antibacterial activity against Staphylococcus aureus ATCC 29213; format: functional; outline: as §1
[18] = test system: Staphylococcus haemolyticus; test: Antibacterial activity against Staphylococcus haemolyticus ATCC 2997; format: functional; outline: as §1
[19] = test system: Staphylococcus saprophyticus; test: Antibacterial activity against Staphylococcus saprophyticus ATCC 15305; format: functional; outline: as §1
Citrobacter = test: Antibacterial activity against Citrobacter 224; format: functional; outline: as §1
Streptococcus = test: Antibacterial activity against Streptococcus 42; format: functional; outline: as §1
Vero [20] = test: Cytotoxicity against Vero cells measured as percent of cell growth at 50 mg/L relative to control by MTT assay; format: functional, Chlorocebus sabaeus; outline: as §2
[21] = test system: Staphylococcus epidermidis; test: Antibacterial activity against multiresistant Staphylococcus epidermidis 39; format: functional
Outline: (§3)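 Clinical multidrug-resistant isolates from hospitalized patients' blood or urine. Bacteria grown in Mueller-Hinton broth at 37 °C for 24 h. Exponential-phase cultures diluted in sterile liquid medium to a final inoculum of about 1 × 10⁴ CFU/mL, then exposed to increasing compound concentrations. Inhibitor stocks in DMSO. MIC (µg/mL) taken as the lowest concentration with no evident bacterial growth.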

[22] = test system: Staphylococcus epidermidis; test: Antibacterial activity against multiresistant Staphylococcus epidermidis 42; format: functional
[23] = test system: Staphylococcus epidermidis; test: Antibacterial activity against multiresistant Staphylococcus epidermidis 33; format: functional
Vero [24] = test: Cytotoxicity against Vero cells measured as percent of cell growth at 1.56 mg/L relative to control by MTT assay; format: functional, Chlorocebus sabaeus; outline: as §2
[25] = test system: Staphylococcus epidermidis; test: Antibacterial activity against multiresistant Staphylococcus epidermidis 45; format: functional; outline: as §3
[26] = test system: Staphylococcus epidermidis; test: Antibacterial activity against multiresistant Staphylococcus epidermidis […]; format: functional
[27] = test system: Staphylococcus epidermidis; test: Antibacterial activity against multiresistant Staphylococcus epidermidis 30; format: functional; outline: as §3
[28] = test system: Staphylococcus epidermidis; test: Antibacterial activity against multiresistant Staphylococcus epidermidis 32; format: functional; outline: as §3
[29] = test system: Staphylococcus epidermidis; test: Antibacterial activity against multiresistant Staphylococcus epidermidis 50; format: functional; outline: as §3
[30] = test system: Staphylococcus epidermidis; test: Antibacterial activity against multiresistant Staphylococcus epidermidis 21; format: functional; outline: as §3
[31] = test system: Staphylococcus epidermidis; test: Antibacterial activity against multiresistant Staphylococcus epidermidis 48; format: functional; outline: as §3
[32] = test system: Staphylococcus epidermidis; test: Antibacterial activity against multiresistant Staphylococcus epidermidis 36; format: functional; outline: as §3
Staphylococcus aureus [33] = test: Antibacterial activity against multiresistant Staphylococcus aureus 27; format: functional; outline: as §3
Staphylococcus aureus [34] = test: Antibacterial activity against multiresistant Staphylococcus aureus 15; format: functional; outline: as §3
Staphylococcus aureus [35] = test: Antibacterial activity against multiresistant Staphylococcus aureus 17; format: functional; outline: as §3
[36] = test system: Staphylococcus haemolyticus; test: Antibacterial activity against multiresistant Staphylococcus haemolyticus 51; format: functional; outline: as §3
[37] = test system: Staphylococcus haemolyticus; test: Antibacterial activity against multiresistant Staphylococcus haemolyticus 56; format: functional; outline: as §3
Enterococcus faecium [38] = test: Antibacterial activity against multiresistant Enterococcus faecium 52; format: functional; outline: as §3
Enterococcus faecium [39] = test: Antibacterial activity against multiresistant Enterococcus faecium 28; format: functional; outline: as §3
Enterococcus faecium [40] = test: Antibacterial activity against multiresistant Enterococcus faecium 57; format: functional; outline: as §3
Enterococcus faecium [41] = test: Antibacterial activity against multiresistant Enterococcus faecium 6; format: functional; outline: as §3
Enterococcus gallinarum [42] = test: Antibacterial activity against multiresistant Enterococcus gallinarum 37; format: functional; outline: as §3
Enterococcus gallinarum [43] = test: Antibacterial activity against multiresistant Enterococcus gallinarum 64; format: functional; outline: as §3
Staphylococcus aureus [44] = test: Antibacterial activity against multiresistant Staphylococcus aureus 9; format: functional; outline: as §3

Question: How did the MIC (Enterococcus faecalis) turn out when `O=C1OC(c2ccc(O)c(Cl)c2)(c2ccc(O)c(Cl)c2)c2cccc3cccc1c23` was run?
Answer: The MIC was 10 µg/mL (≈ 22.9 µM).

Question: What about the MIC (Escherichia coli [1]) of the same compound?
Answer: Its MIC is greater than 25 µg/mL.

Question: What about the MIC (Escherichia coli [2]) of the same compound?
Answer: Its MIC is greater than 25 µg/mL.

Question: What about the Activity (Vero [3]) of the same compound?
Answer: Its Activity is 70%.

Question: What about the Activity (Vero [4]) of the same compound?
Answer: The Activity was 90%.

Question: What about the Activity (Vero [5]) of the same compound?
Answer: The Activity was 90%.

Question: What about the Activity (Vero [6]) of the same compound?
Answer: Its Activity is 90%.

Question: What about the Ki (Dihydrofolate reductase) of the same compound?
Answer: Its Ki is 5.2 µM.

Question: What about the MIC (Listeria monocytogenes [7]) of the same compound?
Answer: The MIC was 2.5 µg/mL (≈ 5.72 µM).

Question: What about the MIC (Listeria monocytogenes [8]) of the same compound?
Answer: The MIC was 10 µg/mL (≈ 22.9 µM).

Question: What about the MIC (Listeria monocytogenes [9]) of the same compound?
Answer: Its MIC is 5 µg/mL (≈ 11.4 µM).

Question: And the MIC (Listeria monocytogenes [10])?
Answer: The MIC was 10 µg/mL (≈ 22.9 µM).

Question: What about the MIC (Listeria monocytogenes [11]) of the same compound?
Answer: Its MIC is 5 µg/mL (≈ 11.4 µM).

Question: What about the MIC (Listeria monocytogenes [12]) of the same compound?
Answer: The MIC was 5 µg/mL (≈ 11.4 µM).

Question: And the MIC (Listeria monocytogenes [13])?
Answer: Its MIC is 5 µg/mL (≈ 11.4 µM).

Question: What about the MIC (Staphylococcus aureus [14]) of the same compound?
Answer: The MIC was 5 µg/mL (≈ 11.4 µM).

Question: And the MIC (Staphylococcus aureus [15])?
Answer: The MIC was 5 µg/mL (≈ 11.4 µM).

Question: And the MIC (Staphylococcus aureus [16])?
Answer: Its MIC is greater than 25 µg/mL.

Question: What about the MIC (Staphylococcus aureus [17]) of the same compound?
Answer: The MIC was 5 µg/mL (≈ 11.4 µM).

Question: What about the MIC [18] of the same compound?
Answer: The MIC was 2.5 µg/mL (≈ 5.72 µM).

Question: And the MIC [19]?
Answer: Its MIC is 2.5 µg/mL (≈ 5.72 µM).

Question: What about the MIC (Citrobacter) of the same compound?
Answer: The MIC was greater than 25 µg/mL.

Question: What about the MIC (Streptococcus) of the same compound?
Answer: The MIC was 5 µg/mL (≈ 11.4 µM).

Question: What about the Activity (Vero [20]) of the same compound?
Answer: Its Activity is 58%.

Question: What about the MIC [21] of the same compound?
Answer: Its MIC is 2.5 µg/mL (≈ 5.72 µM).

Question: What about the MIC [22] of the same compound?
Answer: Its MIC is 5 µg/mL (≈ 11.4 µM).

Question: What about the MIC [23] of the same compound?
Answer: The MIC was greater than 65 µg/mL.

Question: What about the Activity (Vero [24]) of the same compound?
Answer: Its Activity is 90%.

Question: What about the MIC [25] of the same compound?
Answer: Its MIC is greater than 65 µg/mL.

Question: What about the MIC [26] of the same compound?
Answer: The MIC was greater than 65 µg/mL.

Question: And the MIC [27]?
Answer: Its MIC is greater than 65 µg/mL.

Question: And the MIC [28]?
Answer: The MIC was greater than 65 µg/mL.

Question: And the MIC [29]?
Answer: Its MIC is greater than 65 µg/mL.

Question: And the MIC [30]?
Answer: The MIC was greater than 65 µg/mL.

Question: And the MIC [31]?
Answer: The MIC was greater than 65 µg/mL.

Question: And the MIC [32]?
Answer: Its MIC is greater than 65 µg/mL.

Question: And the MIC (Staphylococcus aureus [33])?
Answer: The MIC was greater than 65 µg/mL.

Question: And the MIC (Staphylococcus aureus [34])?
Answer: The MIC was greater than 65 µg/mL.

Question: What about the MIC (Staphylococcus aureus [35]) of the same compound?
Answer: The MIC was greater than 65 µg/mL.

Question: And the MIC [36]?
Answer: The MIC was greater than 65 µg/mL.

Question: What about the MIC [37] of the same compound?
Answer: Its MIC is greater than 65 µg/mL.

Question: And the MIC (Enterococcus faecium [38])?
Answer: Its MIC is greater than 65 µg/mL.

Question: And the MIC (Enterococcus faecium [39])?
Answer: Its MIC is greater than 75 µg/mL.

Question: What about the MIC (Enterococcus faecium [40]) of the same compound?
Answer: Its MIC is 10 µg/mL (≈ 22.9 µM).

Question: And the MIC (Enterococcus faecium [41])?
Answer: The MIC was 10 µg/mL (≈ 22.9 µM).

Question: And the MIC (Enterococcus gallinarum [42])?
Answer: The MIC was 10 µg/mL (≈ 22.9 µM).

Question: And the MIC (Enterococcus gallinarum [43])?
Answer: Its MIC is 2.5 µg/mL (≈ 5.72 µM).

Question: And the MIC (Staphylococcus aureus [44])?
Answer: Its MIC is greater than 65 µg/mL.
